Results as given in ChEMBL document CHEMBL1144046, “2-Methylene 19-nor-25-dehydro-1alpha-hydroxyvitamin D3 26,23-lactones: synthesis, biological activities and molecular basis of passive antagonism” (Bioorg Med Chem, 2008).

Columns and labels:
Vitamin D3 receptor [1] = biological target: T1, Vitamin D3 receptor (Homo sapiens, UniProt P11473); assay: Agonist activity at human VDR in HEK293 cells assessed as induction of transcriptional transactivation after 24 hrs by mouse osteopontin luciferase reporter gene assay; type: functional, cell-based
T1 sequence (P11473 whole entry): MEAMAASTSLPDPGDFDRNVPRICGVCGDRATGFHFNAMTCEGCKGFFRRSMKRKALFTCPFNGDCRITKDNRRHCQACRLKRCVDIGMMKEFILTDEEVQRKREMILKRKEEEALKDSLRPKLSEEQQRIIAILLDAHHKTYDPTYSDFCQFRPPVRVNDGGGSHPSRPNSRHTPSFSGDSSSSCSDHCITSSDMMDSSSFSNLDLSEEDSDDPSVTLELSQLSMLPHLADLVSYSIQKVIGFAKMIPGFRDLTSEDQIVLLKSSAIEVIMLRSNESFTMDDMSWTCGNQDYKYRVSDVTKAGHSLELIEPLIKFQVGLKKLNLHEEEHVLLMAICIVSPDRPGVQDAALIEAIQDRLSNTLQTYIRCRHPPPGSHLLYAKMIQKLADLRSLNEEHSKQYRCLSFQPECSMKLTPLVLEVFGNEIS

Vitamin D3 receptor [2] = biological target: T1, Vitamin D3 receptor; assay: Antagonist activity at human VDR in COS7 cells assessed as induction of transcriptional transactivation after 24 hrs by mouse osteopontin luciferase reporter gene assay; type: functional, cell-based, COS-7
Summary of the method: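 Cos7 cells grown in DMEM + 5% FBS, seeded 2 × 10⁴/well; after 24 h lipofected with hVDR expression plasmid, SPPx3-TK-Luc reporter and pRL-CMV control. After 4 h switched to 5% charcoal-treated FCS; next day ligand given with 10 nM 1,25-(OH)2D3 for 24 h. Dual luciferase normalized to internal control; IC50 from dose–response curves.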

Vitamin D3 receptor [3] = biological target: T2, Vitamin D3 receptor (Rattus norvegicus, UniProt P13053); assay: Displacement of [3H]1,25-(OH)2D3 from rat recombinant His-tagged VDR ligand-binding domain expressed in Escherichia coli BL21
T2 sequence (P13053 whole entry): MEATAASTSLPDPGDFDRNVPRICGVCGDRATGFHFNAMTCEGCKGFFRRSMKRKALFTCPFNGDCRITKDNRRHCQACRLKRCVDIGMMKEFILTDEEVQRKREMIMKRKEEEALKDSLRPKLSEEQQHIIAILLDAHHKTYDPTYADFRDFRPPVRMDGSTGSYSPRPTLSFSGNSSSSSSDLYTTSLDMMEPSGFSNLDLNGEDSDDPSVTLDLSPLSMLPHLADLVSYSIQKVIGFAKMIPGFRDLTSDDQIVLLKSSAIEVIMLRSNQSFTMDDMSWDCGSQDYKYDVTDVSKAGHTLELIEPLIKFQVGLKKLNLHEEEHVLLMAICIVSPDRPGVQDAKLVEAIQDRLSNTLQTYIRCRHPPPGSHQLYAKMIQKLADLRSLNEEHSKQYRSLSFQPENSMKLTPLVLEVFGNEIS
Summary of the method: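 Crude lysate of E. coli–expressed His-tagged rat VDR-LBD (aa 115–423), diluted 1000-fold in 50 mM Tris, 100 mM KCl, 5 mM DTT, 0.5% Chaps, pH 7.5, BSA 100 µg/mL. Ligand preincubated 1 h RT, then [3H]-1,25-(OH)2D3 (~5000 dpm) 18 h at 4 °C. Dextran-charcoal separation, scintillation counting; at least twice in duplicate; EC50 for 50% displacement.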

Vitamin D3 receptor [4] = biological target: T1, Vitamin D3 receptor; assay: Antagonist activity at human VDR in HEK293 cells assessed as induction of transcriptional transactivation after 24 hrs by mouse osteopontin luciferase reporter gene assay; type: functional, cell-based
Summary of the method: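 HEK293 cells in DMEM + 5% FBS with penicillin/streptomycin, 37 °C, 5% CO2; calcium phosphate cotransfection of hVDR expression plasmid and SPPx3-TK-Luc reporter. Compounds added 8 h later with 10 nM 1,25-(OH)2D3; harvest after 16–24 h. Luciferase normalized to β-galactosidase; triplicate; IC50 from dose–response curves.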

Vitamin D3 receptor [5] = biological target: T1, Vitamin D3 receptor; assay: Agonist activity at human VDR in COS7 cells assessed as induction of transcriptional transactivation after 24 hrs by mouse osteopontin luciferase reporter gene assay; type: functional, cell-based, COS-7

SMILES | EC50 (Vitamin D3 receptor [1]) [nM] | IC50 (Vitamin D3 receptor [2]) [nM] | EC50 (Vitamin D3 receptor [3]) [nM] | IC50 (Vitamin D3 receptor [4]) [nM] | EC50 (Vitamin D3 receptor [5]) [nM]
C=C1C[C@@H](C[C@@H](C)[C@H]2CC[C@H]3/C(=C/C=C4C[C@@H](O)C(=C)[C@H](O)C4)CCC[C@]23C)OC1=O | 200 | 1000 | 20 | 300 | 150
C=C1C[C@H](C[C@@H](C)[C@H]2CC[C@H]3/C(=C/C=C4C[C@@H](O)C(=C)[C@H](O)C4)CCC[C@]23C)OC1=O | 1 | – | 0.7 | – | 25
C=C1C[C@H](C[C@H](C)[C@H]2CC[C@H]3/C(=C/C=C4C[C@@H](O)C(=C)[C@H](O)C4)CCC[C@]23C)OC1=O | 15 | 100 | 5 | – | 10
C=C1C[C@@H](C[C@H](C)[C@H]2CC[C@H]3/C(=C/C=C4C[C@@H](O)C(=C)[C@H](O)C4)CCC[C@]23C)OC1=O | 20 | 300 | 5 | – | 6
